Source: ChEMBL document CHEMBL4007405 (J Med Chem, 2017)
Positions of bridges follow the written chain, without caps; N, C: chain ends. Residues, ends and D or L forms follow the SMILES beside them.

Tests used:
[1] = molecular target: Disintegrin and metalloproteinase domain-containing protein 17 (Homo sapiens) (UniProt P78536); test: Inhibition of recombinant human glycosylated his-tagged TACE catalytic domain (233 to 477 residues) assessed as inhibition of proteolytic activity preincubated for 30 mins prior to addition of Mca-Pro-Leu-Ala-Gln-Ala-Val-Dpa-Arg-Ser-Ser-Ser-Arg-NH2 as substrate measured every 2 mins for 3 hrs by fluorescence analysis
Summary of the method: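 TACE catalytic domain (233-477) at 2 nM in 2.5 μM ZnCl2, 25 mM Tris-HCl, pH 8.0. Preincubated with peptide from 1 nM to 10 μM for 30 min at room temperature. Fluorogenic Mca/Dpa substrate then added to a final 3 μM. Fluorescence read every 2 min for 3 h (excitation 320 nm, emission 405 nm). Initial velocities fitted to log(inhibitor)–response with variable Hill slope.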

[2] = molecular target: T1, Lethal factor (Bacillus anthracis) (UniProt P15917); test: (§1) Inhibition of Bacillus anthracis lethal factor protease preincubated for 30 mins prior to addition of substrate containing fluorescent proteins CyPet and YPet measured every 2 mins for 3 hrs by FRET assay
T1 sequence (whole entry): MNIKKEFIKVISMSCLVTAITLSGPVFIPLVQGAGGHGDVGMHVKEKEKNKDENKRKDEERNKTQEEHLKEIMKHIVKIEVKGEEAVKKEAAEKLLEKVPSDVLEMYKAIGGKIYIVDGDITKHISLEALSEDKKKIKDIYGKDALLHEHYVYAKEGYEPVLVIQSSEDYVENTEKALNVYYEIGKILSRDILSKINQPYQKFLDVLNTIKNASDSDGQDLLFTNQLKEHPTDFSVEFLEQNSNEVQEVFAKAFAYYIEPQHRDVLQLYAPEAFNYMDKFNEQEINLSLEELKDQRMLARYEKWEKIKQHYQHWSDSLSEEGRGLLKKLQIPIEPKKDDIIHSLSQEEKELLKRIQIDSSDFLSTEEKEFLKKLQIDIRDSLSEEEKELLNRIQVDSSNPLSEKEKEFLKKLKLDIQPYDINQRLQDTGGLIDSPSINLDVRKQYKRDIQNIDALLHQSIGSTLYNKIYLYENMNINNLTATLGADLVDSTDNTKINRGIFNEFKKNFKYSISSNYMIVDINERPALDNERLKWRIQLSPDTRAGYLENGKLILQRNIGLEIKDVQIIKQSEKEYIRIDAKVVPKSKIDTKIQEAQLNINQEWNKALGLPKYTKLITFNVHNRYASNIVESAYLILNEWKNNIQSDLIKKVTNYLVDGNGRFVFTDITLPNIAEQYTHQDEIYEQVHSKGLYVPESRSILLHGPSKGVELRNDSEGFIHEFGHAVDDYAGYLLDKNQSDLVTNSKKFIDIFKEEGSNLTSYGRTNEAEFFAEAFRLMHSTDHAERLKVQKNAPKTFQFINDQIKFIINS
Summary of the method: (§2)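 Preincubated with peptide from 1 nM to 10 μM for 30 min at room temperature. CyPet–YPet substrate (LF consensus sequence with (GGS)6 linkers) then added to a final 10 nM. FRET read every 2 min for 3 h with excitation at 405 nm and emission ratio It/I0 at 535 nm. Initial velocities fitted to log(inhibitor)–response with variable Hill slope. Run in triplicate.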

Lethal factor [3] = molecular target: T2, Lethal factor (Bacillus anthracis, UniProt P15917); test: as §1; summary of the method: as §2
T2 sequence (P15917 whole entry): T1 sequence (whole entry)

HeLa = test: Cytotoxicity against human HeLa cells up to 100 uM after 48 hrs by MTT assay; assay type: cell-based
Summary of the method: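 HeLa cells grown in DMEM with 10% FBS, penicillin and streptomycin at 37° C, 5% CO2. About 3 × 10^3 cells per well were seeded for 24 h, washed with PBS, then exposed to peptides in DMEM/10% FBS for 48 h at 37° C. MTT was added for 2 h and formazan dissolved in DMSO. Absorbance read at 595 nm with 670 nm background subtracted.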

Lethal factor [4] = molecular target: T2, Lethal factor

Chain of Disintegrin and metalloproteinase domain-containing protein 17 (Homo sapiens) (P78536 whole entry, the tested form may be a part): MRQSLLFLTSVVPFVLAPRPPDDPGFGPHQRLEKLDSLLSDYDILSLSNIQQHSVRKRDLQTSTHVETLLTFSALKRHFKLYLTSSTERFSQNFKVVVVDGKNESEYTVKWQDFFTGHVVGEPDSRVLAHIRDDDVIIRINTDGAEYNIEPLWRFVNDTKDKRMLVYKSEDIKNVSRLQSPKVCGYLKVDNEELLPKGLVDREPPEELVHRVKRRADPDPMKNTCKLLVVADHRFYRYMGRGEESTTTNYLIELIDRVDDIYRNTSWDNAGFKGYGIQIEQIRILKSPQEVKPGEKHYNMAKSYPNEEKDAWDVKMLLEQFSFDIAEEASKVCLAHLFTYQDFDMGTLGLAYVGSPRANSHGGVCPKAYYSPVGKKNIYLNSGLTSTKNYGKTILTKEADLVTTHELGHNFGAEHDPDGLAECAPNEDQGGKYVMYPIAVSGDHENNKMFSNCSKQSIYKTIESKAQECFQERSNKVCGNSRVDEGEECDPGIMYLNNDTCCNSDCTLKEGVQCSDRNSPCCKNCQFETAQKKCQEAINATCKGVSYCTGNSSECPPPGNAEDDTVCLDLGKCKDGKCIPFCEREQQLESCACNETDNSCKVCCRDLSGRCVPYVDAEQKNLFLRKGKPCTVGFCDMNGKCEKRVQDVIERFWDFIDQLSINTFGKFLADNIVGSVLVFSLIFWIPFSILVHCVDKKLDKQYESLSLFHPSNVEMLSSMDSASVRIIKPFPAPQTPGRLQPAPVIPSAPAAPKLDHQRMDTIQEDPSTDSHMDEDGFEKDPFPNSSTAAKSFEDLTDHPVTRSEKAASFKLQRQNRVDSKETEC

`CC[C@H](C)[C@@H]1NC(=O)[C@@H]2CSSC[C@H](NC(=O)[C@H](CCCNC(=N)N)NC(=O)[C@@H]3CSSC[C@H](NC1=O)C(=O)N[C@@H]([C@@H](C)O)C(=O)N[C@@H](CCCNC(=N)N)C(=O)NCC(=O)N[C@@H](Cc1ccccc1)C(=O)N3)C(=O)N[C@@H](CC(C)C)C(=O)N[C@H]1CSSC[C@H](NC(=O)[C@H](C(C)C)NC(=O)CNC(=O)[C@H](CCCNC(=N)N)NC(=O)[C@H](CCCNC(=N)N)NC1=O)C(=O)N[C@@H](CCCNC(=N)N)C(=O)N2` (cyclo(GFCRCLCRRGVCRCICTR); disulfide 3-16, 5-14, 7-12) was tested, and the inhibition [1] was “Dose-dependent effect”, the inhibition [2] was “Dose-dependent effect” and the IC50 (Lethal factor [3]) was 0.39 µM. For the same compound, the Activity (HeLa) was “Non-Toxic” and the IC50 (Lethal factor [4]) was 1.06 µM.
